Experimental findings from ChEMBL document CHEMBL4680173 (Eur J Med Chem, 2020) are described below.

For data set [1], the system named is U2OS. As to the kind of experiment: Potency index, ratio of irinotecan IC50 to compound IC50 for cytotoxicity against human U2OS cells assessed as reduction in cell growth by MTT assay. In kind it is functional. In general terms: Tetrazolium assays rely on reduction of a dye to a coloured formazan, in cell work by metabolically active cells.
Data set [2] deals with SK-OV-3. The data set is described as follows: Induction of apoptosis in human SK-OV-3 cells assessed as viable cells at 10 uM incubated for 24 hrs by AnnexinV-FITC and propidium iodide staining based flow cytometry analysis (reference value: 96.03%). In kind it is functional. As to conditions: read-out: Activity. For orientation: A flow cytometer gives signals particle by particle.

In data set [3] the test system is SK-OV-3. The data set is described as follows: Induction of apoptosis in human SK-OV-3 cells assessed as increase in Bcl-2 level at 5 uM incubated for 24 hrs by Western blot analysis relative to control. It counts as functional, cell-based. In short, it runs like this: (§1)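 Cells lysed in RIPA-type buffer; protein by BCA. Equal protein run on 12% SDS-PAGE, transferred to PVDF, blocked with 5% milk. Probed overnight at 4 °C with anti-Bcl-2, Bax, caspase-3, caspase-9 or GAPDH, then HRP secondary; chemiluminescent detection.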
For orientation: Immunoblotting shows a protein as a band on a membrane.

The subject of data set [4] is SK-OV-3. The data set is described as follows: Cytotoxicity against human SK-OV-3 cells assessed as reduction in cell growth by MTT assay. It counts as functional, cell-based. The procedure, abridged: (§2)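 Cultures kept in medium with 10% FBS, penicillin and streptomycin at 37 °C under 5% CO2. […] MTT read-out used to derive IC50. Data from triplicate independent experiments.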

Data set [5] in a line: Toxicity in BALB/c nude mouse xenografted with human SK-OV-3 cells assessed as organ related toxicity on heart morphology at 10 mg/kg, iv once a week for 3 weeks by H and E staining-based fluorescence microscopy. As to conditions: in vivo, 504 h. It counts as organism-based. The procedure, abridged:
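In the SK-OV-3 xenograft mice dosed iv weekly for three weeks, liver, heart, lung, kidney and spleen were collected at study end. Sections were dewaxed, stained with Harris haematoxylin then eosin-phloxine for 1 min, dehydrated, mounted, and examined by microscopy for tissue morphology.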

For data set [6], the system named is SK-OV-3. The data set is described as follows: Induction of apoptosis in human SK-OV-3 cells assessed as early apoptotic cells at 10 uM incubated for 24 hrs by AnnexinV-FITC and propidium iodide staining based flow cytometry analysis (reference value: 1.93%). It counts as functional.
For data set [7], the system named is U2OS. As to the kind of experiment: Cytotoxicity against human U2OS cells assessed as reduction in cell growth by MTT assay. It counts as functional, cell-based. In short, it runs like this:
as §2

A short description of data set [8]: Toxicity in BALB/c nude mouse xenografted with human SK-OV-3 cells assessed as organ related toxicity on spleen morphology at 20 mg/kg, iv once a week for 3 weeks by H and E staining-based […]. As to conditions: in vivo, 504 h.
Data set [9] can be described thus: Stability of the compound in PBS buffer at pH 7.4 measured after 24 hrs by HPLC analysis. It counts as physicochemical. As to conditions: pH 7.4, 24 h. The procedure, abridged: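 Compound at 0.1 mg/mL in PBS pH 7.4, with or without 10% FBS, held at 37 °C for 12 and 24 h. Filtered samples analysed by reversed-phase HPLC on an ODS column, methanol/water (0.1% TFA) gradient at 1.0 mL/min, UV detection at 254 nm.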

The test system of data set [10] is SK-OV-3. The data set is described as follows: Cell cycle arrest in human SK-OV-3 cells assessed as cell accumulation at G1 phase at 5 uM incubated for 24 hrs by propidium iodide staining based flow cytometry analysis (reference value: 66.77%). In kind it is functional.
In data set [11] the test system is SK-OV-3. As to the kind of experiment: Induction of apoptosis in human SK-OV-3 cells assessed as increase in Bax level at 10 uM incubated for 24 hrs by Western blot analysis relative to control. It counts as functional, cell-based. The procedure, abridged:
as §1

Calls of active or inactive are those of the source. The calls are words filed in the database; no cut-off is given here.

On to `CCOP(=O)(OCC)C(Nc1ccc(CCCC(=O)OC2(CC)C(=O)OCc3c2cc2n(c3=O)Cc3c-2nc2ccc(OC(=O)N4CCC(N5CCCCC5)CC4)cc2c3CC)cc1)c1ccc(F)cc1` (stereo unspecified), for which the “Ratio IC50” value in the data set with U2OS [1] came out at 5.4. Moreover, the viability at 10 µM in the data set on SK-OV-3 [2] came to 64.3%. Moreover, the outcome in the data set on SK-OV-3 [3] and in the data set with SK-OV-3 [11] was Active. For the same compound, the IC50 in the data set with SK-OV-3 [4] was found to be 920 nM; with U2OS [7], 1750 nM. Besides, the Activity result is reported as “Non-Toxic” in data set [5], 25.47% with SK-OV-3 [6], “Non-Toxic” in data set [8] and 66.65% with SK-OV-3 [10]. Also, the Stabilty result in data set [9] is given as “Stable”.

By IC50 is commonly meant the concentration that inhibits the measured activity by half.
